Measured values as given in ChEMBL document CHEMBL4689842, “EUbOPEN Chemogenomics Library wave 1” (2021).

Tested on: HEK-293T
Assay: Multiplex assay against HEK293T;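 on Population Tubulin-Different-Phenotype (%): share of the cells with healthy nuclei that show this phenotype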
Assay type: toxicity, cell-based
Settings: human
Procedure, shortened: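 Live cells carried four stains from seeding: Hoechst33342, BioTracker Green Microtubule Cytoskeleton Dye, MitoTracker Red and Annexin V Alexa Fluor 680. They were imaged on a CQ1 microscope at 37°C and 5% CO2 after compound addition. Using CellPathfinder machine-learning gating, cells were split into Hoechst high-intensity objects or normal cells, normal cells into healthy, pyknosed or fragmented nuclei, and pyknosed cells into mitotic or apoptotic; tubulin, mitochondrial-mass and membrane-permeability phenotypes are per cents of healthy-nucleus cells.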

[1] = 12 h, 1 µM, compound concentration 1 uM, replicate 1
[2] = 12 h, 1 µM, compound concentration 1 uM, replicate 2
[3] = 12 h, 10 µM, compound concentration 10 uM, replicate 1
[4] = 12 h, 10 µM, compound concentration 10 uM, replicate 2
[5] = 24 h, 1 µM, compound concentration 1 uM, replicate 1
[6] = 24 h, 1 µM, compound concentration 1 uM, replicate 2
[7] = 24 h, 10 µM, compound concentration 10 uM, replicate 1
[8] = 24 h, 10 µM, compound concentration 10 uM, replicate 2
[9] = 48 h, 1 µM, compound concentration 1 uM, replicate 1
[10] = 48 h, 1 µM, compound concentration 1 uM, replicate 2
[11] = 48 h, 10 µM, compound concentration 10 uM, replicate 1
[12] = 48 h, 10 µM, compound concentration 10 uM, replicate 2

Compound: COc1cc2c(NC3CCN(C(C)C)CC3)nc(N3CCC(F)(F)CC3)nc2cc1OCCCN1CCCC1
- Population Apoptotic (%) [1]: 67%
- Population Fragmented Nuclei (%) [1]: 16%
- Population Healthy Nuclei (%) [1]: 32%
- Population Hoechst High Intensity Objects (%) [1]: 19%
- Population Membrane Permeable-Phenotype (%) [1]: 0%
- Population Mitochondria Different-Phenotype (%) [1]: 96%
- Population Mitotic Cells (%) [1]: 32%
- Population Normal (%) [1]: 80%
- Population Pyknosed Nuclei (%) [1]: 50%
- Population Tubulin-Different-Phenotype (%) [1]: 76%
- Total Cell Count [1]: 324
- Population Apoptotic (%) [2]: 37%
- Population Fragmented Nuclei (%) [2]: 8%
- Population Healthy Nuclei (%) [2]: 40%
- Population Hoechst High Intensity Objects (%) [2]: 6%
- Population Membrane Permeable-Phenotype (%) [2]: 4%
- Population Mitochondria Different-Phenotype (%) [2]: 56%
- Population Mitotic Cells (%) [2]: 62%
- Population Normal (%) [2]: 93%
- Population Pyknosed Nuclei (%) [2]: 51%
- Population Tubulin-Different-Phenotype (%) [2]: 48%
- Total Cell Count [2]: 235
- Population Apoptotic (%) [3]: 90%
- Population Fragmented Nuclei (%) [3]: 8%
- Population Healthy Nuclei (%) [3]: 26%
- Population Hoechst High Intensity Objects (%) [3]: 18%
- Population Membrane Permeable-Phenotype (%) [3]: 0%
- Population Mitochondria Different-Phenotype (%) [3]: 100%
- Population Mitotic Cells (%) [3]: 9%
- Population Normal (%) [3]: 81%
- Population Pyknosed Nuclei (%) [3]: 64%
- Population Tubulin-Different-Phenotype (%) [3]: 98%
- Total Cell Count [3]: 298
- Population Apoptotic (%) [4]: 92%
- Population Fragmented Nuclei (%) [4]: 7%
- Population Healthy Nuclei (%) [4]: 24%
- Population Hoechst High Intensity Objects (%) [4]: 6%
- Population Mitochondria Different-Phenotype (%) [4]: 98%
- Population Mitotic Cells (%) [4]: 7%
- Population Normal (%) [4]: 93%
- Population Pyknosed Nuclei (%) [4]: 68%
- Population Tubulin-Different-Phenotype (%) [4]: 96%
- Total Cell Count [4]: 245
- Population Apoptotic (%) [5]: 61%
- Population Fragmented Nuclei (%) [5]: 16%
- Population Healthy Nuclei (%) [5]: 42%
- Population Hoechst High Intensity Objects (%) [5]: 24%
- Population Membrane Permeable-Phenotype (%) [5]: 1%
- Population Mitochondria Different-Phenotype (%) [5]: 77%
- Population Mitotic Cells (%) [5]: 38%
- Population Normal (%) [5]: 75%
- Population Pyknosed Nuclei (%) [5]: 41%
- Population Tubulin-Different-Phenotype (%) [5]: 51%
- Total Cell Count [5]: 348
- Population Apoptotic (%) [6]: 39%
- Population Fragmented Nuclei (%) [6]: 6%
- Population Healthy Nuclei (%) [6]: 60%
- Population Hoechst High Intensity Objects (%) [6]: 12%
- Population Membrane Permeable-Phenotype (%) [6]: 4%
- Population Mitochondria Different-Phenotype (%) [6]: 45%
- Population Mitotic Cells (%) [6]: 60%
- Population Normal (%) [6]: 87%
- Population Pyknosed Nuclei (%) [6]: 33%
- Population Tubulin-Different-Phenotype (%) [6]: 45%
- Total Cell Count [6]: 272
- Population Apoptotic (%) [7]: 85%
- Population Fragmented Nuclei (%) [7]: 11%
- Population Healthy Nuclei (%) [7]: 23%
- Population Hoechst High Intensity Objects (%) [7]: 24%
- Population Membrane Permeable-Phenotype (%) [7]: 0%
- Population Mitochondria Different-Phenotype (%) [7]: 100%
- Population Mitotic Cells (%) [7]: 14%
- Population Normal (%) [7]: 75%
- Population Pyknosed Nuclei (%) [7]: 65%
- Population Tubulin-Different-Phenotype (%) [7]: 91%
- Total Cell Count [7]: 324
- Population Apoptotic (%) [8]: 95%
- Population Fragmented Nuclei (%) [8]: 7%
- Population Healthy Nuclei (%) [8]: 25%
- Population Hoechst High Intensity Objects (%) [8]: 14%
- Population Membrane Permeable-Phenotype (%) [8]: 1%
- Population Mitochondria Different-Phenotype (%) [8]: 92%
- Population Mitotic Cells (%) [8]: 4%
- Population Normal (%) [8]: 85%
- Population Pyknosed Nuclei (%) [8]: 67%
- Population Tubulin-Different-Phenotype (%) [8]: 86%
- Total Cell Count [8]: 244
- Population Apoptotic (%) [9]: 55%
- Population Fragmented Nuclei (%) [9]: 19%
- Population Healthy Nuclei (%) [9]: 41%
- Population Hoechst High Intensity Objects (%) [9]: 25%
- Population Membrane Permeable-Phenotype (%) [9]: 4%
- Population Mitochondria Different-Phenotype (%) [9]: 38%
- Population Mitotic Cells (%) [9]: 44%
- Population Normal (%) [9]: 75%
- Population Pyknosed Nuclei (%) [9]: 38%
- Population Tubulin-Different-Phenotype (%) [9]: 38%
- Total Cell Count [9]: 368
- Population Apoptotic (%) [10]: 17%
- Population Fragmented Nuclei (%) [10]: 8%
- Population Healthy Nuclei (%) [10]: 78%
- Population Hoechst High Intensity Objects (%) [10]: 12%
- Population Membrane Permeable-Phenotype (%) [10]: 7%
- Population Mitochondria Different-Phenotype (%) [10]: 9%
- Population Mitotic Cells (%) [10]: 82%
- Population Normal (%) [10]: 87%
- Population Pyknosed Nuclei (%) [10]: 12%
- Population Tubulin-Different-Phenotype (%) [10]: 33%
- Total Cell Count [10]: 508
- Population Apoptotic (%) [11]: 89%
- Population Fragmented Nuclei (%) [11]: 18%
- Population Healthy Nuclei (%) [11]: 10%
- Population Hoechst High Intensity Objects (%) [11]: 26%
- Population Membrane Permeable-Phenotype (%) [11]: 3%
- Population Mitochondria Different-Phenotype (%) [11]: 96%
- Population Mitotic Cells (%) [11]: 10%
- Population Normal (%) [11]: 73%
- Population Pyknosed Nuclei (%) [11]: 70%
- Population Tubulin-Different-Phenotype (%) [11]: 82%
- Total Cell Count [11]: 347
- Population Apoptotic (%) [12]: 94%
- Population Fragmented Nuclei (%) [12]: 8%
- Population Healthy Nuclei (%) [12]: 38%
- Population Hoechst High Intensity Objects (%) [12]: 21%
- Population Membrane Permeable-Phenotype (%) [12]: 5%
- Population Mitochondria Different-Phenotype (%) [12]: 97%
- Population Mitotic Cells (%) [12]: 5%
- Population Normal (%) [12]: 78%
- Population Pyknosed Nuclei (%) [12]: 53%
- Population Tubulin-Different-Phenotype (%) [12]: 84%
- Total Cell Count [12]: 232
